Results reported in ChEMBL document CHEMBL1177679, “Design and synthesis of novel benzimidazole derivatives as inhibitors of hepatitis B virus” (Bioorg Med Chem, 2010).

Tests used:
Hepatitis B virus = assay: Antiviral activity against Hepatitis B virus infected in human HepG2(2.2.15) cells assessed as inhibition of viral cytoplasmic DNA synthesis after 8 days by RT-PCR analysis; type: functional, organism-based; conditions: HepG2 2.2.15, 192 h
[1] = Selectivity index, ratio of CC50 for human HepG2(2.2.15) cells to IC50 for Hepatitis B virus; type: functional
Procedure, shortened: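 SI calculated as CC50 (MTT, HepG2.2.15, 8 days) divided by IC50 for inhibition of cytoplasmic HBV-DNA synthesis (fluorescent PCR) in the same cells.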

[2] = Cytotoxicity against human HepG2(2.2.15) cells after 8 days by MTT assay; type: cell-based
Procedure, shortened: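 HepG2.2.15 cells in triplicate, exposed 8 days to various doses; media-only controls. MTT (5 g/L) added 4 h before end, cells lysed with 10% SDS/50% DMF pH 7.2, OD read at 570 nm 6 h later.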

IC50 (Hepatitis B virus): 160 nM
SMILES: Nc1ccn([C@@H]2CS[C@H](CO)O2)c(=O)n1 [LAMIVUDINE]
Selectivity Index [1]: 31.3
CC50 at 192 h [2]: 5000 nM
